Bioassay records from PubChem BioAssay.
The list is not random: actives were taken first. Their share in the collection is about 1.6%.
PKA-R1A activ = PKA-R1A complex activation; P00514+P68181; PKA-R1A dissociation, Cy5-IP20 fluorescence polarization; scaled: DMSO 0%, 113 µM cGMP 100%; activation, % at 11.4 µM; AID 504707; hit rate 0.083% among 340,000;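 active = percent activation above the mean of all tested compounds plus 3 SD, cut at about 19% in these data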;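 also: higher means more PKAc released from R1A so a rise in polarization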
PG9 Ab binder = PG9 antibody binding by small molecule; hit rate 0.43% among 360,000; TR-FRET gp120-PG9 antibody binding; inhibition, % at 6.7 µM; in the data active = inhibition above about 8.5%
NR2E3 ag-1 = activates human photoreceptor nuclear receptor NR2E3; Q9Y5X4; GST-NR2E3/biotin-RetCOR TR-FRET, 1536-well; inhibition of corepressor binding, % at 4.78 µM; hit rate 0.12% among 320,000; AID 2300;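 active = percent inhibition above the cutoff of mean plus 3 SD of all tested compounds, set per screening campaign, cut at about 20% in these data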;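 also: 0% = DMSO wells and 100% = biotin wells as full block of FRET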
Target sequence (Q9Y5X4 whole entry, looked up): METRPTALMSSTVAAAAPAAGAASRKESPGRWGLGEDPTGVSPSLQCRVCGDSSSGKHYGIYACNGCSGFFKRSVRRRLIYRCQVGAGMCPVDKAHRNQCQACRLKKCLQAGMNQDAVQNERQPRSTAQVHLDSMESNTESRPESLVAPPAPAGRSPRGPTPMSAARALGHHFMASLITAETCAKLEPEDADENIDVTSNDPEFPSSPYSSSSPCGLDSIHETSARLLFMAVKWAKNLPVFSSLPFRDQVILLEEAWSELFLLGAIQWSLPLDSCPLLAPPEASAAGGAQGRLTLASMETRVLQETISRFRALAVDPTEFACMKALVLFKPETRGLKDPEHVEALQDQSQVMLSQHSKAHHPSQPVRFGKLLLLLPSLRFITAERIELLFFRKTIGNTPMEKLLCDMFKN
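Assay system: NR2E3–RetCOR corepressor complex. Quantity: 1.35 nM GST-NR2E3. Buffer or medium: pH 7.5 Tris-based buffer. Reagent: biotinylated RetCOR corepressor at 7 nM final. Schedule: 5 h at 4 °C. Detection: TR-FRET, emission read at 617 and 671 nm. Replicates: one well per compound, singlicate testing.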
NR1D1 modulator = Rev-erb alpha (human) modulation; activity, % at 10 µM; AID 1259318; Rev-erbα–FITC-DNA binding, fluorescence polarization, 90 min; P20393; hit rate 0.79% among 370,000;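 active = activity above about 14%, limit read from the data; passing the limit was not always enough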;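 also: 0% = DMSO wells with 35 nM protein and 100% = DMSO wells with 750 nM protein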
NR2E3 ag-2 = agonists of human NR2E3 nuclear receptor; CHO-S Gal4-NCOR/VP16-NR2E3 two-hybrid, luciferase; inhibition of corepressor binding, % at 3.98 µM; hit rate 0.35% among 360,000;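 active = inhibition above the mean of all tested compounds plus 3 SD, cut at about 70% in these data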;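 also: 0% = DMSO with NR2E3 transfected cells and 100% = cells lacking NR2E3 construct; higher means lower luciferase signal from less NR2E3 corepressor binding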
PKA-R2B act = PKA-R2B complex activation. activation, % at 11.4 µM. hit rate 0.079% among 340,000. P22694+P31323. PKA-R2B holoenzyme dissociation, Cy5-IP20 fluorescence polarization; R2B truncated from residue 108, S112A mutant; 0% DMSO only, 100% 113 µM cGMP;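 active = activation above a cutoff set at the mean over all compounds plus 3 SD, cut at about 18% in these data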;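 also: higher means more holoenzyme dissociation and a rise in polarization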
PG9 binder conf = confirmation of small molecules binding HIV-1 gp120 antibody PG9; inhibition, % at 6.7 µM; shares compounds with PG9 Ab binder; hit rate 90% among 1,500; TR-FRET PG9 antibody binding, biochemical; in the data active = inhibition above about 9%
PGV04 counter = counter-screen for PG9 binders: binding control antibody PGV04; TR-FRET PGV04 antibody-gp120 binding, biochemical; hit rate 95% among 1,500; inhibition, % at 6.7 µM; shares compounds with PG9 Ab binder; AID 651604; in the data active = inhibition above about 9.5%
PG9 bind DR = small molecules binding HIV-1 gp120 antibody PG9. shares compounds with PG9 Ab binder. TR-FRET PG9 antibody-gp120 binding inhibition. IC50, µM. 95 tested, under 10 active. AID 651848; in the data active = IC50 below about 10 µM
PGV04 DR counter = counter-screen for PG9 binders: binding to control antibody PGV04. shares compounds with PG9 Ab binder. TR-FRET binding to control antibody PGV04. IC50, µM. hit rate 20% among 95. AID 651937
PG126 binding DR = PG126 binding, dose response counter-screen. shares compounds with PG9 Ab binder. TR-FRET binding to antibody PG126, counterscreen. IC50, µM. hit rate 20% among 95
NR1D1 mod conf = Rev-erb alpha (human) modulation, hit confirmation; shares compounds with NR1D1 modulator; Rev-erb alpha FITC-DNA binding, fluorescence polarization, 90 min; activation, % at 25 µM; hit rate 61% among 3,000; AID 1259319;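 active = activation at or above a set limit, or at least 3 SD above the negative control mean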;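 also: 0% = 35 nM protein with DMSO and 100% = 750 nM protein high control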
RORg counter = RORgamma DNA-binding activity, dose-response counter-screen; AID 1259320; shares compounds with NR1D1 modulator; IC50, µM; purified RORgamma protein-FITC-DNA binding, fluorescence polarization; hit rate 8% among 910;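 active = Compounds whose fitted half-maximal concentration for disrupting protein-DNA binding is below 10 micromolar; the record names Rev-erb in its text, so the target is in doubt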
* marks the source's active call; other numbers are inactive results; i = inactive; / = not tested or not shown; + = active, no number. Rule as the data show it, unless noted: active = IC50 below about 9 µM; inactive = the rest.

SMILES	PKA-R1A activ	PG9 Ab binder	NR2E3 ag-1	NR1D1 modulator	NR2E3 ag-2	PKA-R2B act	PG9 binder conf	PGV04 counter	NR1D1 mod conf	RORg counter	others
O=C(c1cc2cc(Br)ccc2[nH]1)N1CCc2ccccc21	-6.7	15.1*	/	48.9*	-29.9	-3.9	22.2*	46.3*	53.7*	>40
CCOc1ccc(-n2c(SCC(=O)c3ccc4ccccc4c3)nnc2-c2ccc(OC)cc2)cc1	/	/	/	-1.3	/	/	/	/	/	/
CC(C)CN1C(=O)C[C@@]2(C(=O)N(C)c3ccc(NC(=O)c4cc(F)ccc4F)cc32)C1c1ccccc1 (some centres not stated)	/	/	/	3.8	/	/	/	/	/	/
Brc1cccc(-c2nc3cccnc3nc2-c2cccc(Br)c2)c1	6.7	-0.7	5.2	13.8*	-27.4	10.7	/	/	6.4	/
COc1ccccc1CN1CC(C(=O)NCc2nccn2C)CCC1=O (configuration not stated)	-2.2	-2.0	-1.2	20.4*	-17.4	-12.3	/	/	4.3	/
CC(C)c1ccc(-c2c(C#N)c(N)nc(SCC(=O)N3CCCCC3)c2C#N)cc1	-2.5	42.2*	3.4	83.0*	19.1	5.0	69.2*	66.1*	68.8*	>40	PG9 bind DR=6.05*;PGV04 DR counter=3.44*;PG126 binding DR=4*
O=C(Nc1ccon1)c1sc2cc(F)ccc2c1Cl	-4.6	15.0*	-14.2	34.0*	-56.6	1.1	23.8*	45.8*	22.1*	/
O=c1c2ccccc2[nH]n1[C@@H](Cc1ccccc1)Cn1cc(-c2ccc(-c3ccccc3)cc2)nn1	/	/	/	-1.7	/	/	/	/	/	/
COC(=O)[C@]12C[C@H](CC(=O)N3CCOCC3)C(=O)N(Cc3ccco3)C1=C[C@H](C(C)(C)C)O[C@@H]2C	/	/	/	-4.2	/	/	/	/	/	/
Cc1cccc(Nc2nn3c(=O)c4ccccc4nc3s2)c1	-5.4	27.5*	-2.4	298.7*	-93.7	2.9	62.4*	68.5*	289.5*	i
Cc1cc(C)c(C(=O)/C=C/c2ccc3c(c2)OCO3)c(=O)[nH]1	4.2	0.1	0.6	-5.0	6.8	0.3	/	/	/	/
c1ccc(-c2nc3nonc3c3nc4ccccc4n23)cc1	3.4	0.6	2.5	-4.8	-5.2	-3.9	/	/	/	/
COc1ccc2c(c1)oc(=O)c1ccccc12	2.2	1.1	-0.3	2.4	-32.0	1.6	/	/	/	/
Cc1nc2c(ccc3nc(NC(=O)c4ccc5c(c4)OCCO5)sc32)s1	-9.5	0.8	6.1	55.9*	-155.6	2.2	/	/	27.4*	/
CCCC(C)NC(=O)Cc1ccc(Br)cc1 (configuration not stated)	0.7	0.4	-1.4	0.2	-39.1	2.6	/	/	/	/
COC(=O)C1=C(C)N(Cc2ccc(C(F)(F)F)cc2)C(=NCc2ccccc2C(F)(F)F)NC1c1cccc(Cl)c1 (configuration not stated)	/	1.0	/	4.3	/	/	/	/	/	/
CC(=O)c1ccc(NC(=O)c2cc(S(=O)(=O)N3CCOCC3)ccc2C)cc1	-5.1	-1.6	1.4	-3.1	-1.2	-0.2	/	/	/	/
COc1ccc(C(=O)c2ccc(OC)c(Br)c2)cc1Br	-9.0	18.9*	0.9	113.4*	-5.7	-0.4	11.9*	13.9*	76.7*	>40
CCC(=O)c1cn(CC(=O)Nc2cccc(C)c2)c2ccccc12	7.9	24.8*	19.3	52.1*	-8.5	10.5	15.5*	22.9*	45.1*	i
CS(=O)(=O)c1ccc2nc(NC(=O)c3ccc(Cl)cc3)sc2c1	-9.4	58.0*	3.1	37.5*	-10.8	7.1	51.4*	64.5*	17.1	/
COc1ccc(Cl)cc1NC(=O)c1[nH]c(C)c(C(C)=O)c1C	-4.0	27.0*	-13.0	30.6*	2.5	6.7	28.4*	31.4*	35.0*	>40
COc1ccccc1CNc1ncnc2cc(Cl)ccc12	1.6	89.7*	/	179.7*	9.2	0.7	91.1*	92.9*	137.2*	i
COC(=O)c1ccc(CSc2ncnc3c2oc2ccccc23)o1	-6.4	15.3*	2.3	147.1*	-16.9	3.6	43.4*	80.0*	143.6*	>40
COCCn1c(=NC(=O)c2ccc(S(=O)(=O)N3CCc4ccccc4C3)cc2)sc2cc(OC)ccc21	-12.3	-0.3	0.2	53.9*	1.6	-4.1	/	/	18.9*	/
Cc1nc(SCC(=O)Nc2ccccc2)c2oc3ccccc3c2n1	-10.7	95.5*	11.2	781.5*	-0.4	-18.5	96.2*	99.3*	665.8*	>40
SMILES	PKA-R1A activ	PG9 Ab binder	NR2E3 ag-1	NR1D1 modulator	NR2E3 ag-2	PKA-R2B act	PG9 binder conf	PGV04 counter	NR1D1 mod conf	RORg counter	others
Cn1c(C(=O)NCCN2CCOCC2)cc2c(=O)n(C)c3ccccc3c21	1.4	-1.9	-2.0	2.1	-12.3	7.4	/	/	/	/
C=CCSc1nc(N)c(C#N)c(-c2ccc(C)cc2)c1C#N	-8.5	-0.4	2.0	16.7	-19.5	-8.0	/	/	/	/
N#Cc1c(N)nc(SCC(=O)NC2CCCCC2)c(C#N)c1-c1ccc(Cl)cc1	-4.8	18.4*	4.4	24.5*	14.2	-8.4	26.2*	29.5*	24.8*	/
O=c1ccc(-c2ccc(S(=O)(=O)N3CCN(c4ccccc4)CC3)o2)n[nH]1	-2.0	25.0*	12.1	120.2*	0.2	0.9	43.0*	47.7*	61.8*	>40
CCCCCCCCN1C(=O)[C@@H](CC(=O)N2CCN(C(=O)c3ccco3)CC2)C[C@@]2(C(=O)OC)C1=C[C@H](C(C)C)O[C@@H]2C1CC1	/	/	/	-3.6	/	/	/	/	/	/
CCOC(=O)c1sc2nc(C)[nH]c(=S)c2c1C	-13.5	4.5	/	61.5*	3.6	1.0	/	/	19.5*	/
O=C(O)c1ccccc1C(c1ccccc1)c1ccccc1O (configuration not stated)	-6.8	0.3	/	54.4*	7.2	-3.4	/	/	44.8*	>40
